According to PubChem BioAssay:
Results filed as inconclusive are left out.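 How the source made its calls, unless noted: active means viability at or below 27.92% in each of two runs, the all-compound median minus 4 SD; inconclusive means no clear call, values can overlap the other calls; inactive means the rest.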

What was measured:
[1] = S. cerevisiae growth inhibition in permissive medium (OD615), pilot counter-assay for S. cerevisiae lifespan shortening project, permissive growth control (AID 705;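 active means growth inhibition above 25% in both replicates, a cutoff set 3 SD above the mean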); details: OD615, 24 h, at 10 µM, active compounds read high
How it was run: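 Timing: 24 h exposure, 30 °C / Material: Saccharomyces cerevisiae strain carrying genetically modified DeaD replicative-lifespan system / Signal: OD at 615 nm / Compound: 10 µM single dose, 0.25% DMSO / Medium: SC raffinose/galactose permissive medium / Evaluation: reduction in yeast growth (OD615)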

[2] = S. cerevisiae growth inhibition in restrictive medium, OD615, pilot screen, restrictive growth control, yeast lifespan reduction project (AID 706;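 active means growth inhibition above a set limit, 3 SD over mean compound inhibition, in both replicates, cut at about 43% in these data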;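 further: modified DeaD lifespan yeast strain shifted to restrictive glucose medium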); details: OD615, 48 h, at 10 µM, active compounds read high
How it was run: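 System: Engineered S. cerevisiae DeaD strain | Detection: OD615 | Buffer or medium: CSMM-D glucose medium | Doses: 10 µM compound, 0.25% DMSO | Timing: 4 h pre-growth plus 48 h compound exposure, 30 °C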

[3] = doxorubicin toxicity protection in MRP-1 cells – H69AR cells, CellTiter-Glo, duplicate, MRP-1 activator project, pilot screen (AID 807;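 active means viability increase at or above a cutoff of the median across tested compounds plus 3 SD, cut at about 8.5% in these data, passing the limit was not always enough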;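 further: compound pretreatment 18-22 h then 72 h combined with doxorubicin; 0% = doxorubicin alone and 100% = vehicle without doxorubicin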); details: H69AR viability with doxorubicin, CellTiter-Glo luminescence; at 10 µM; active compounds read high
[4] = viability of HCT116 without oncogenic beta-catenin – human colon tumor cells, pilot screen (AID 823;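 active means cell viability at or below a set limit in both duplicate runs, the limit being the all-compound median minus 4 SD, cut at about 23% in these data, passing the limit was not always enough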;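 further: 0% = wells killed by 20 µM Hyamine and 100% = untreated DMSO cell wells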); details: HCT116 beta-catenin knockout viability, CellTiter-Glo, 60 h; at 10 µM; active compounds read low
[5] = viability of PTEN-null HCT116 cells – cell-based, HCT116 clonal line, CellTiter-Glo, pilot screen (AID 824); details: HCT116 PTEN-deleted viability, 60 h, at 10 µM, active compounds read low;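 further: 0% = 20 µM Hyamine control and 100% = vehicle cell control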
[6] = RAM pathway blockade in budding yeast – dse1pr::URA3 reporter, 5-FOA selection, pilot screen (AID 869;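 active means inhibition over a set limit, the all-compound mean plus 3 SD, in both replicate runs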;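 further: 0% = DMSO wells with no growth and 100% = 10 µM 1-NA-PP1 with full growth; RAM network block rescues cells from 5-FOA so hits raise OD615 growth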); details: S. cerevisiae dse1pr::URA3 5-FOA growth, OD615, 2 d; at 10 µM; active compounds read high; strain carries analog-sensitive mutant Cbk1 kinase
[7] = RAM signaling pathway blockade in yeast – S. cerevisiae, Pdr1DBD-CYC8 efflux-inhibited sensitized strain, primary screen (AID 1298;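 active means RAM network inhibition above 8.4% in each of two replicates, 3 SD over the compound average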;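 further: 0% = DMSO untreated cells without growth and 100% = 10 µM 1-NA-PP1 full growth; higher means more yeast growth rescued from 5-FOA killing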); details: S. cerevisiae cbk1-as DSE1-URA3 strain, 5-FOA growth OD615, 2 d; at 50 µM; active compounds read high

CCCCS(=O)CC(CS(=O)CCCC)OC(=O)c1ccccc1 (stereo unspecified)
inactive: growth inhibition [1] 4.33% | growth inhibition [2] 5.83% | viability increase [3] -1.89% | viability [4] 102% | viability [5] 96.1% | inhibition [6] 0.405% | RAM network inhibition [7] 2.4%

COc1ccccc1N(CC(=O)Nc1ccc2c(c1)OCO2)S(=O)(=O)c1ccccc1
inactive: growth inhibition [1] -5.44% | growth inhibition [2] -18.2% | viability increase [3] -0.47% | viability [4] 73.7% | viability [5] 84% | inhibition [6] 0.8% | RAM network inhibition [7] 8.21%

Cc1ccc2oc(=O)c3cc(C(=O)NCCN4CCN(C)CC4)sc3c2c1
inactive: growth inhibition [1] -0.32% | growth inhibition [2] -8.46% | viability increase [3] -1.81% | viability [4] 85.5% | viability [5] 83.5% | inhibition [6] 0.16% | RAM network inhibition [7] 0.45%

Cc1oc(-c2ccccc2F)nc1CS(=O)CC(=O)NCc1cccs1 (stereo unspecified)
inactive: growth inhibition [1] -2.83% | growth inhibition [2] 26% | viability increase [3] -2.27% | viability [4] 99.7% | viability [5] 93.4% | inhibition [6] 1.64% | RAM network inhibition [7] 8.65%

O=C(CCN1C(=O)c2ccccc2C1=O)Nc1ccncc1
inactive: growth inhibition [1] 0.69% | growth inhibition [2] -3.13% | viability increase [3] 3.4% | viability [4] 98.5% | viability [5] 105% | inhibition [6] 1.6% | RAM network inhibition [7] 1.47%

CC(C)C(C(=O)NC(C)(C)C)N1C(=O)c2ccccc2C1=O (stereo unspecified)
inactive: growth inhibition [1] -7.04% | growth inhibition [2] 0.73% | viability increase [3] 0.34% | viability [4] 101% | viability [5] 101% | inhibition [6] -0.63% | RAM network inhibition [7] 12.4%

CN(CCNC(=O)Cn1c(=O)sc2ccccc21)Cc1ccccc1
inactive: growth inhibition [1] -1.18% | growth inhibition [2] -7.1% | viability increase [3] -5.12% | viability [4] 77.7% | viability [5] 82.3% | inhibition [6] 1.27% | RAM network inhibition [7] -1.1%

O=C(NCCCNC(=O)c1ccco1)c1ccco1
inactive: growth inhibition [1] -0.405% | growth inhibition [2] 0.005% | viability increase [3] -2.35% | viability [4] 99.9% | viability [5] 107% | inhibition [6] -0.525% | RAM network inhibition [7] 0.16%

COC(=O)C1C2C=CC3(CN(c4ccc(Cl)c(F)c4)C(=O)C13)O2 (stereo unspecified)
inactive: growth inhibition [1] -5.96% | growth inhibition [2] 0.405% | viability increase [3] -1.28% | viability [4] 94.6% | viability [5] 91.8% | inhibition [6] 1.67% | RAM network inhibition [7] 2.93%

CC1Cc2nc(SCC(=O)N3CCCC3)n(C)c(=O)c2S1 (stereo unspecified)
inactive: growth inhibition [1] -3.58% | growth inhibition [2] -13.8% | viability increase [3] -3.27% | viability [4] 98.2% | viability [5] 87.9% | inhibition [6] 1.17% | RAM network inhibition [7] 5.83%

O=C(Cn1cc2c(n1)CCCCC2)NCCN1CCOCC1
inactive: growth inhibition [1] 7.15% | growth inhibition [2] 10.1% | viability increase [3] -0.25% | viability [4] 107% | viability [5] 97.3% | inhibition [6] 2% | RAM network inhibition [7] 2.18%

CCOC(=O)C1CCN(C(=O)COc2cc(C)c(Br)c(C)c2)CC1
inactive: growth inhibition [1] -2.41% | growth inhibition [2] -16.5% | viability increase [3] -3.43% | viability [4] 94.4% | viability [5] 85.3% | inhibition [6] 1.47% | RAM network inhibition [7] 1.59%

O=C(CCC1CCCC1)N1CCN(C(=O)c2ccco2)CC1
inactive: growth inhibition [1] -5.94% | growth inhibition [2] -2.57% | viability increase [3] -3.59% | viability [4] 86.3% | viability [5] 83.2% | inhibition [6] 1.39% | RAM network inhibition [7] 0.98%

COc1cccc(CNC(=O)CCS(=O)(=O)c2cccc3nonc23)c1
inactive: growth inhibition [1] -13.5% | growth inhibition [2] -21.2% | viability increase [3] -3.04% | viability [4] 93.2% | viability [5] 91% | inhibition [6] 1.75% | RAM network inhibition [7] 0.46%

COCCNC(=O)CN1C(=O)CC(C)(C)S(=O)(=O)c2ccccc21
inactive: growth inhibition [1] -2.02% | growth inhibition [2] -10.2% | viability increase [3] 1.42% | viability [4] 109% | viability [5] 101% | inhibition [6] 0.31% | RAM network inhibition [7] -0.36%

CCn1c(=O)c2cc(C(=O)N3CCOCC3)sc2c2ccccc21
inactive: growth inhibition [1] -8.55% | growth inhibition [2] -14.5% | viability increase [3] -3.34% | viability [4] 102% | viability [5] 87.3% | inhibition [6] 0.84% | RAM network inhibition [7] 2.72%

CC(=O)c1coc2ccc(OCCN3CCCCC3)cc12
inactive: growth inhibition [1] -8.68% | growth inhibition [2] -18.4% | viability increase [3] -3.83% | viability [4] 85.2% | viability [5] 85.8% | inhibition [6] 0.64% | RAM network inhibition [7] 2.59%

Cc1cc(NCc2ccco2)nc2cc(O)ccc12
inactive: growth inhibition [1] -11.9% | growth inhibition [2] -28.8% | viability increase [3] -5.57% | viability [4] 92.7% | viability [5] 93.4% | inhibition [6] 1.35% | RAM network inhibition [7] 1.95%
